Our source for the Ki and DR2 values is ChEMBL document CHEMBL1124112, “Indoline analogues of idazoxan: potent alpha 2-antagonists and alpha 1-agonists” (J Med Chem, 1988).

The target in assay [1] is T1, Adrenergic receptor alpha-1 (Rattus norvegicus, UniProt P15823+P23944+P43140).
T1 sequence (P15823 whole entry): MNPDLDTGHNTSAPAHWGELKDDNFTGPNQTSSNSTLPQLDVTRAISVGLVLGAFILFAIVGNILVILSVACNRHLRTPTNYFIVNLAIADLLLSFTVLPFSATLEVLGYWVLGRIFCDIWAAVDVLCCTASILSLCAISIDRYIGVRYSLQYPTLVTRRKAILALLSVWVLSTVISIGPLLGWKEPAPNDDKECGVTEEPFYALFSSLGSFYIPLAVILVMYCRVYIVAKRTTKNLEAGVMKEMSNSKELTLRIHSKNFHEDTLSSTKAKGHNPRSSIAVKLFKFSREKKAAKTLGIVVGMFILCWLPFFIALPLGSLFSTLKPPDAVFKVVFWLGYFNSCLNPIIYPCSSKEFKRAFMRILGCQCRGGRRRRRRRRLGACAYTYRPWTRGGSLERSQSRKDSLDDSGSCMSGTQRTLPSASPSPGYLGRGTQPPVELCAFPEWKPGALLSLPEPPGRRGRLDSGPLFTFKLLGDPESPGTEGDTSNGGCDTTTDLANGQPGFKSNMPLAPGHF
T1 sequence (P23944 whole entry): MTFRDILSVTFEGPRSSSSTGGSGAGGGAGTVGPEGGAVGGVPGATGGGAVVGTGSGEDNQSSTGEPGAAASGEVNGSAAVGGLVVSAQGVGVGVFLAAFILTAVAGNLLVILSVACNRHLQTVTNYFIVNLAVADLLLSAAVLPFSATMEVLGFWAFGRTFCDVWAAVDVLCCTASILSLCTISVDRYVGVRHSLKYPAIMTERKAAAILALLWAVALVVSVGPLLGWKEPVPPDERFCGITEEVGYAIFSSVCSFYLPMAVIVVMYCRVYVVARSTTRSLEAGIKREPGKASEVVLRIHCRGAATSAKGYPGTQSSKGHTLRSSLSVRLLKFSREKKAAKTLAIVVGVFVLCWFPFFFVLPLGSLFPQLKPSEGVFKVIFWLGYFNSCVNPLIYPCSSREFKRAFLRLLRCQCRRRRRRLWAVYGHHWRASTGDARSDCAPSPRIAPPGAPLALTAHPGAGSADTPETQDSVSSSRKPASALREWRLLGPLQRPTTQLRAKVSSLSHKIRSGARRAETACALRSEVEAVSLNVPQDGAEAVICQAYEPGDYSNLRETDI
T1 sequence (P43140 whole entry): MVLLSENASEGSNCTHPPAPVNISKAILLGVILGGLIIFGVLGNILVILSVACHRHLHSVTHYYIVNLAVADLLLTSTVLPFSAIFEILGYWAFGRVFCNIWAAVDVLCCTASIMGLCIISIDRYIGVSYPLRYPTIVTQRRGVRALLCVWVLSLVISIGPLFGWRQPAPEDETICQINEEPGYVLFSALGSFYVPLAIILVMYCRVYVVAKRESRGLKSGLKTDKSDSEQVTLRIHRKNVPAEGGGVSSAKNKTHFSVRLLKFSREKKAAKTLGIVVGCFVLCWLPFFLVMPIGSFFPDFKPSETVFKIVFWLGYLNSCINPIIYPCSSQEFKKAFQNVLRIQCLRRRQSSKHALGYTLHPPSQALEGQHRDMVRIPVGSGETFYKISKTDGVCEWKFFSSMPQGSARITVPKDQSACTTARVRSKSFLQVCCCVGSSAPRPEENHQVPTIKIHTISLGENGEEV
In words: Inhibition of saturable binding of [3H]prazosin to alpha-1 adrenergic receptor in rat cerebral cortical membranes. The class given is cell membranes, Membrane. An outline of the steps:
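Rat cerebral cortical membranes were used as the α1 site source and labelled with [³H]prazosin. Compounds displaced saturable binding. Ki (nM) was defined as the concentration inhibiting saturable binding by 50%.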

For assay [2], the system named is Rattus norvegicus. In words: In vivo antagonist dose producing two fold shift of cirazoline in pithed rats. (postjunctional). It is filed as functional. An outline of the steps: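 Pithed rats, separate groups (n = 4-6). Cirazoline cumulative dose-response on diastolic blood pressure (postjunctional α1) was recorded with and without antagonist given iv. The antagonist dose (μg/kg, iv) giving a twofold rightward shift of the cirazoline curve was reported as DR2.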

Assay [3] relates to Rattus norvegicus. In words: In vivo antagonist dose producing two fold shift of UK-14,304 in pithed rats. (prejunctional).

On to `c1ccc(CN2c3ccccc3CC2C2=NCCN2)cc1` (stereo not drawn), for which the Ki (usually a dissociation constant, usually derived from enzyme kinetics or from competition with a known ligand) in assay [1] is 17.5 nM. The results for the DR2 in the assay with Rattus norvegicus [2] and in the assay with Rattus norvegicus [3] were 0.0543 mg/kg and 0.0087 mg/kg, respectively.
